According to ChEMBL document CHEMBL1134691, “3-Phenyl-5-acyloxymethyl-2H,5H-furan-2-ones: synthesis and biological activity of a novel group of potential antifungal drugs” (2001):
≈ marks a conversion by molar mass, not a printed value.

Legend:
Candida tropicalis [1] = experiment: Inhibition of Candida tropicalis 156 growth for 48 hours in vitro.; type: functional; details: Candida tropicalis, 48 h; read-out: MIC
Summary of the method: (§1)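 NCCLS M27-A broth microdilution in RPMI 1640 with L-glutamine and 0.165 M MOPS, pH 7.0. Isolates kept on Sabouraud dextrose agar. Inoculum 5 × 10^3 cfu/mL final. Compounds were diluted in DMSO (≤2% final) and tested in 2-fold dilutions of 1000–0.24 µmol/L. Incubation at 35 °C, OD540 read at 24 and 48 h. MIC = 80% growth inhibition versus control; assays run twice in duplicate.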

Lichtheimia corymbifera [2] = experiment: In vitro inhibition of Absidia corymbifera 272 growth for 24 hours.; type: functional; details: Lichtheimia corymbifera, 24 h; read-out: MIC
Summary of the method: (§2)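 Filamentous isolates tested by microdilution per NCCLS M27-A in RPMI 1640 plus L-glutamine, buffered with 0.165 M MOPS to pH 7.0. Final inoculum 5 × 10^3 cfu/mL. Compounds in DMSO (final ≤2%), 2-fold series over 1000–0.24 µmol/L. Plates held at 35 °C and read visually after 24 and 48 h. MIC taken as 80% inhibition of control growth; determined twice in duplicate.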

Candida albicans [3] = experiment: Inhibition of Candida albicans ATCC 90028 for 24 hours in vitro.; type: functional; details: Candida albicans, ATCC 90028, 24 h; read-out: MIC; summary of the method: as §1
Clavispora lusitaniae [4] = experiment: Inhibition of Candida lusitaniae 2446/I growth for 48 hours in vitro.; type: functional; details: Clavispora lusitaniae, 48 h; read-out: MIC; summary of the method: as §1
Candida albicans [5] = experiment: Inhibition of Candida albicans ATCC 44859 growth for 24 hours in vitro.; type: functional; details: Candida albicans, ATCC 44859, 24 h; read-out: MIC; summary of the method: as §1
Nakaseomyces glabratus [6] = experiment: Inhibition of Candida glabrata 20/I growth for 48 hours in vitro.; type: functional; details: Nakaseomyces glabratus, 48 h; read-out: MIC; summary of the method: as §1
Clavispora lusitaniae [7] = experiment: Inhibition of Candida lusitaniae 2446/I growth for 24 hours in vitro.; type: functional; details: Clavispora lusitaniae, 24 h; read-out: MIC; summary of the method: as §1
Candida parapsilosis [8] = experiment: Inhibition of Candida parapsilosis ATCC 22019 growth for 24 hours in vitro.; type: functional; details: Lodderomyces parapsilosis, ATCC 22019, 24 h; read-out: MIC; summary of the method: as §1
Pichia kudriavzevii [9] = experiment: Inhibition of Candida krusei ATCC 6258 growth for 24 hours in vitro.; type: functional; details: Pichia kudriavzevii, ATCC 6258, 24 h; read-out: MIC; summary of the method: as §1
Pichia kudriavzevii [10] = experiment: Inhibition of Candida krusei E28 growth for 48 hours in vitro.; type: functional; details: Pichia kudriavzevii, 48 h; read-out: MIC; summary of the method: as §1
Candida tropicalis [11] = experiment: Inhibition of Candida tropicalis 156 growth for 24 hours in vitro.; type: functional; details: Candida tropicalis, 24 h; read-out: MIC; summary of the method: as §1
[12] = Inhibition of Trichophyton mentagrophytes 445 growth for 72 hours in vitro.; type: functional, Arthroderma benhamiae; details: Trichophyton benhamiae, 72 h; read-out: MIC
Summary of the method: (§3)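 Dermatophyte grown in MOPS-buffered (0.165 M, pH 7.0) RPMI 1640 containing L-glutamine, in an M27-A microdilution format. Inoculum 5 × 10^3 cfu/mL final. Compounds from DMSO stocks (≤2% final), 2-fold dilutions 1000–0.24 µmol/L. Incubated at 35 °C, growth judged visually at 72 and 120 h. MIC endpoint is 80% inhibition relative to control; measured twice in duplicate.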

Nakaseomyces glabratus [13] = experiment: Inhibition of Candida glabrata 20/I growth for 24 hours in vitro.; type: functional; details: Nakaseomyces glabratus, 24 h; read-out: MIC; summary of the method: as §1
Aspergillus fumigatus [14] = experiment: Inhibition of Aspergillus fumigatus 231 growth for 48 hours in vitro.; type: functional; details: Aspergillus fumigatus, 48 h; read-out: MIC; summary of the method: as §2
Pichia kudriavzevii [15] = experiment: Inhibition of Candida krusei ATCC 6258 growth for 48 hours in vitro.; type: functional; details: Pichia kudriavzevii, ATCC 6258, 48 h; read-out: MIC; summary of the method: as §1
Lichtheimia corymbifera [16] = experiment: In vitro inhibition of Absidia corymbifera 272 growth for 48 hours.; type: functional; details: Lichtheimia corymbifera, 48 h; read-out: MIC; summary of the method: as §2
Candida parapsilosis [17] = experiment: Inhibition of Candida parapsilosis ATCC 22019 growth for 48 hours in vitro.; type: functional; details: Lodderomyces parapsilosis, ATCC 22019, 48 h; read-out: MIC; summary of the method: as §1
[18] = Inhibition of Trichophyton mentagrophytes 445 growth for 120 hours in vitro.; type: functional, Arthroderma benhamiae; details: Trichophyton benhamiae, 120 h; read-out: MIC; summary of the method: as §3
Candida albicans [19] = experiment: Inhibition of Candida albicans ATCC 90028 for 48 hours in vitro.; type: functional; details: Candida albicans, ATCC 90028, 48 h; read-out: MIC; summary of the method: as §1
Pichia kudriavzevii [20] = experiment: Inhibition of Candida krusei E28 growth for 24 hours in vitro.; type: functional; details: Pichia kudriavzevii, 24 h; read-out: MIC; summary of the method: as §1
Aspergillus fumigatus [21] = experiment: Inhibition of Aspergillus fumigatus 231 growth for 24 hours in vitro.; type: functional; details: Aspergillus fumigatus, 24 h; read-out: MIC; summary of the method: as §2
Trichosporon beigelii [22] = experiment: Inhibition of Trichosporon beigelli 1188 for 24 hours in vitro.; type: functional; details: Trichosporon beigelii, 24 h; read-out: MIC
Summary of the method: (§4)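 Microdilution following NCCLS M27-A. Medium: RPMI 1640 with L-glutamine, 0.165 M MOPS, pH 7.0. Final inoculum 5 × 10^3 cfu/mL. Compounds dissolved in DMSO, final ≤2%, serially halved from 1000 to 0.24 µmol/L. Incubated at 35 °C and read at 24 and 48 h. MIC defined as 80% inhibition of control growth; run twice in duplicate.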

Candida albicans [23] = experiment: Inhibition of Candida albicans ATCC 44859 growth for 48 hours in vitro.; type: functional; details: Candida albicans, ATCC 44859, 48 h; read-out: MIC; summary of the method: as §1
Trichosporon beigelii [24] = experiment: Inhibition of Trichosporon beigelli 1188 for 48 hours in vitro.; type: functional; details: Trichosporon beigelii, 48 h; read-out: MIC; summary of the method: as §4

MIC (Candida tropicalis [1]) [µM] | MIC (Lichtheimia corymbifera [2]) [µM] | MIC (Candida albicans [3]) [µM] | MIC (Clavispora lusitaniae [4]) [µM] | MIC (Candida albicans [5]) [µM] | MIC (Nakaseomyces glabratus [6]) [µM] | MIC (Clavispora lusitaniae [7]) [µM] | MIC (Candida parapsilosis [8]) [µM] | MIC (Pichia kudriavzevii [9]) [µM] | MIC (Pichia kudriavzevii [10]) [µM] | MIC (Candida tropicalis [11]) [µM] | MIC [12] [µM] | MIC (Nakaseomyces glabratus [13]) [µM] | MIC (Aspergillus fumigatus [14]) [µM] | MIC (Pichia kudriavzevii [15]) [µM] | MIC (Lichtheimia corymbifera [16]) [µM] | MIC (Candida parapsilosis [17]) [µM] | MIC [18] [µM] | MIC (Candida albicans [19]) [µM] | MIC (Pichia kudriavzevii [20]) [µM] | SMILES | also measured
62.5 (≈ 16.4 µg/mL) | 62.5 (≈ 16.4 µg/mL) | 31.2 (≈ 8.2 µg/mL) | 62.5 (≈ 16.4 µg/mL) | < 0.98 | 31.2 (≈ 8.2 µg/mL) | 31.2 (≈ 8.2 µg/mL) | 31.2 (≈ 8.2 µg/mL) | 62.5 (≈ 16.4 µg/mL) | 125 (≈ 32.8 µg/mL) | 31.2 (≈ 8.2 µg/mL) | 7.81 (≈ 2.05 µg/mL) | 31.2 (≈ 8.2 µg/mL) | 31.2 (≈ 8.2 µg/mL) | 125 (≈ 32.8 µg/mL) | 62.5 (≈ 16.4 µg/mL) | 62.5 (≈ 16.4 µg/mL) | 7.81 (≈ 2.05 µg/mL) | 31.2 (≈ 8.2 µg/mL) | 62.5 (≈ 16.4 µg/mL) | COc1ccc(C2=CC(COC(C)=O)OC2=O)cc1 (stereo not given) | MIC (Aspergillus fumigatus [21]): 3.91 µM (≈ 1.03 µg/mL); MIC (Trichosporon beigelii [22]): 62.5 µM (≈ 16.4 µg/mL); MIC (Candida albicans [23]): 15.6 µM (≈ 4.1 µg/mL); MIC (Trichosporon beigelii [24]): 62.5 µM (≈ 16.4 µg/mL)
7.81 (≈ 2.35 µg/mL) | 15.6 (≈ 4.71 µg/mL) | 3.91 (≈ 1.18 µg/mL) | 1.95 (≈ 0.587 µg/mL) | 0.49 (≈ 0.148 µg/mL) | 0.98 (≈ 0.295 µg/mL) | 1.95 (≈ 0.587 µg/mL) | 3.91 (≈ 1.18 µg/mL) | 3.91 (≈ 1.18 µg/mL) | 3.91 (≈ 1.18 µg/mL) | 3.91 (≈ 1.18 µg/mL) | 0.98 (≈ 0.295 µg/mL) | 0.98 (≈ 0.295 µg/mL) | 7.81 (≈ 2.35 µg/mL) | 7.81 (≈ 2.35 µg/mL) | 15.6 (≈ 4.71 µg/mL) | 7.81 (≈ 2.35 µg/mL) | 0.98 (≈ 0.295 µg/mL) | 3.91 (≈ 1.18 µg/mL) | 3.91 (≈ 1.18 µg/mL) | CC(=O)OCC1C=C(c2ccc(Cl)c(Cl)c2)C(=O)O1 (stereo not given) | MIC (Aspergillus fumigatus [21]): 0.98 µM (≈ 0.295 µg/mL); MIC (Trichosporon beigelii [22]): 1.95 µM (≈ 0.587 µg/mL); MIC (Candida albicans [23]): 3.91 µM (≈ 1.18 µg/mL); MIC (Trichosporon beigelii [24]): 7.81 µM (≈ 2.35 µg/mL)
125 (≈ 44.8 µg/mL) | 31.2 (≈ 11.2 µg/mL) | 31.2 (≈ 11.2 µg/mL) | 125 (≈ 44.8 µg/mL) | 1.95 (≈ 0.7 µg/mL) | 125 (≈ 44.8 µg/mL) | 62.5 (≈ 22.4 µg/mL) | 62.5 (≈ 22.4 µg/mL) | 31.2 (≈ 11.2 µg/mL) | 62.5 (≈ 22.4 µg/mL) | 31.2 (≈ 11.2 µg/mL) | 7.81 (≈ 2.8 µg/mL) | 62.5 (≈ 22.4 µg/mL) | 125 (≈ 44.8 µg/mL) | 62.5 (≈ 22.4 µg/mL) | 62.5 (≈ 22.4 µg/mL) | > 125 | 15.6 (≈ 5.61 µg/mL) | 62.5 (≈ 22.4 µg/mL) | 31.2 (≈ 11.2 µg/mL) | COc1ccc(C2=CC(COC(=O)c3ccc(Cl)cc3)OC2=O)cc1 (stereo not given) | MIC (Aspergillus fumigatus [21]): 31.2 µM (≈ 11.2 µg/mL); MIC (Trichosporon beigelii [22]): > 125 µM; MIC (Candida albicans [23]): 15.6 µM (≈ 5.61 µg/mL); MIC (Trichosporon beigelii [24]): > 125 µM
15.6 (≈ 6.37 µg/mL) | 7.81 (≈ 3.18 µg/mL) | 3.91 (≈ 1.59 µg/mL) | 7.81 (≈ 3.18 µg/mL) | 1.95 (≈ 0.795 µg/mL) | 1.95 (≈ 0.795 µg/mL) | 3.91 (≈ 1.59 µg/mL) | 7.81 (≈ 3.18 µg/mL) | 7.81 (≈ 3.18 µg/mL) | 15.6 (≈ 6.37 µg/mL) | 7.81 (≈ 3.18 µg/mL) | 1.95 (≈ 0.795 µg/mL) | 1.95 (≈ 0.795 µg/mL) | 3.91 (≈ 1.59 µg/mL) | 15.6 (≈ 6.37 µg/mL) | 15.6 (≈ 6.37 µg/mL) | 15.6 (≈ 6.37 µg/mL) | 3.91 (≈ 1.59 µg/mL) | 7.81 (≈ 3.18 µg/mL) | 7.81 (≈ 3.18 µg/mL) | O=C1OC(COC(=O)c2ccc(Cl)cc2)C=C1c1ccc(Br)cc1 (stereo not given) | MIC (Aspergillus fumigatus [21]): 0.98 µM (≈ 0.399 µg/mL); MIC (Trichosporon beigelii [22]): 3.91 µM (≈ 1.59 µg/mL); MIC (Candida albicans [23]): 3.91 µM (≈ 1.59 µg/mL); MIC (Trichosporon beigelii [24]): 15.6 µM (≈ 6.37 µg/mL)
15.6 (≈ 4.86 µg/mL) | 7.81 (≈ 2.43 µg/mL) | 1.95 (≈ 0.607 µg/mL) | 3.91 (≈ 1.22 µg/mL) | < 0.98 | 1.95 (≈ 0.607 µg/mL) | 1.95 (≈ 0.607 µg/mL) | 7.81 (≈ 2.43 µg/mL) | 3.91 (≈ 1.22 µg/mL) | 7.81 (≈ 2.43 µg/mL) | 7.81 (≈ 2.43 µg/mL) | 1.95 (≈ 0.607 µg/mL) | 0.98 (≈ 0.305 µg/mL) | 3.91 (≈ 1.22 µg/mL) | 7.81 (≈ 2.43 µg/mL) | 15.6 (≈ 4.86 µg/mL) | 7.81 (≈ 2.43 µg/mL) | 1.95 (≈ 0.607 µg/mL) | 3.91 (≈ 1.22 µg/mL) | 3.91 (≈ 1.22 µg/mL) | CC(=O)OCC1C=C(c2ccc(Br)cc2)C(=O)O1 (stereo not given) | MIC (Aspergillus fumigatus [21]): 0.98 µM (≈ 0.305 µg/mL); MIC (Trichosporon beigelii [22]): 3.91 µM (≈ 1.22 µg/mL); MIC (Candida albicans [23]): 1.95 µM (≈ 0.607 µg/mL); MIC (Trichosporon beigelii [24]): 7.81 µM (≈ 2.43 µg/mL)
